System: b(h)CAII
Experiment: dot blot detection of b
Format: binding, bovine; human
Conditions: biligand in 0.1% serum, compared with triligand in 10% porcine serum
Outline: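 Dot blot with the test peptide as capture agent for b(h)CAII in 10% porcine serum, varying protein amount to find the detection limit. For comparison, the biligand anchor served as capture agent in 0.1% serum.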

For `C#CC[C@@H](N)C(=O)N[C@H](CCCCN)C(=O)N[C@H](Cc1c[nH]c2ccccc12)C(=O)N[C@H](CC(C)C)C(=O)N[C@H](Cc1c[nH]c2ccccc12)C(=O)NCC(=O)N[C@H](CC(C)C)C(=O)N[C@@H](CCCCn1cc(C[C@@H](NC(=O)[C@@H](CCCCN)NC(=O)[C@@H](Cc2ccccc2)NC(=O)[C@@H](Cc2c[nH]c3ccccc23)NC(=O)[C@@H](CC(C)C)NC(=O)[C@@H](CCCCN)NC(=O)[C@H](N)CC(C)C)C(N)=O)nn1)C(N)=O` [(D-Pra)-kwlwGl-Tz1-kfwlkl], the “reduction in sensitivity (biligand anchor as capture agent versus triligand)” value was “more than 10 fold”.

— paper PMC3716464 (Angewandte Chemie (International ed. in English), 2009)
